ChEMBL document CHEMBL1137688, “Design, synthesis and antibacterial activity of novel actinonin derivatives containing benzimidazole heterocycles” (2009)
≈ marks a conversion by molar mass, not a printed value.

Columns and labels:
Assay type in all cases: functional
Staphylococcus aureus = experiment: Antimicrobial activity against Staphylococcus aureus CMCC 26112 after 24 hrs by broth microdilution method; conditions: CMCC 26112, 24 h
Outline: (§1)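 Broth microdilution in Mueller-Hinton broth. Compounds tested across a doubling-dilution series, with cefoperazone as the positive control. Plates incubated 24 h at 37 °C. MIC taken as the lowest concentration showing no visible bacterial growth.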

Micrococcus luteus = experiment: Antimicrobial activity against Sarcina lutea CMCC 28001 after 24 hrs by broth microdilution method; conditions: CMCC 28001, 24 h; outline: as §1
Klebsiella pneumoniae = experiment: Antimicrobial activity against Klebsiella pneumoniae CMCC 46117 after 24 hrs by broth microdilution method; conditions: CMCC 46117, 24 h; outline: as §1

Compound	MIC (Staphylococcus aureus) [µg/mL]	MIC (Micrococcus luteus) [µg/mL]	MIC (Klebsiella pneumoniae) [µg/mL]
CCCC[C@H](CC(=O)NO)C(=O)N[C@H](c1nc2ccccc2[nH]1)C(C)C	2 (≈ 5.55 µM)	4 (≈ 11.1 µM)	0.5 (≈ 1.39 µM)
CCCC[C@H](CC(=O)NO)C(=O)N[C@H](c1nc2cc(C)ccc2[nH]1)C(C)C	8 (≈ 21.4 µM)	8 (≈ 21.4 µM)	4 (≈ 10.7 µM)
CCCC[C@H](CC(=O)NO)C(=O)N[C@H](c1nc2cc(OC)ccc2[nH]1)C(C)C	8 (≈ 20.5 µM)	8 (≈ 20.5 µM)	8 (≈ 20.5 µM)
CCCC[C@H](CC(=O)NO)C(=O)N[C@H](c1nc2cc(C(=O)N3CCCCC3)ccc2[nH]1)C(C)C	> 64	> 64	8 (≈ 17 µM)
CCCC[C@H](CC(=O)NO)C(=O)N[C@H](c1nc2cc(C(=O)N3CCOCC3)ccc2[nH]1)C(C)C	16 (≈ 33.8 µM)	16 (≈ 33.8 µM)	8 (≈ 16.9 µM)
CCCC[C@H](CC(=O)NO)C(=O)N[C@H](c1nc2cc(C(=O)Nc3ccc(OC)cc3)ccc2[nH]1)C(C)C	32 (≈ 62.8 µM)	16 (≈ 31.4 µM)	16 (≈ 31.4 µM)
CCCC[C@H](CC(=O)NO)C(=O)N[C@H](c1nc2cc(C(=O)NC3CCCCC3)ccc2[nH]1)C(C)C	64 (≈ 132 µM)	64 (≈ 132 µM)	32 (≈ 65.9 µM)
CCN1CCN(C(=O)N[C@@H](C(=O)N[C@@H]2C(=O)N3C(C(=O)O)=C(CSc4nnnn4C)CS[C@H]23)c2ccc(O)cc2)C(=O)C1=O [CEFOPERAZONE]	0.25 (≈ 0.387 µM)	0.25 (≈ 0.387 µM)	0.25 (≈ 0.387 µM)
